Bioassay records: PubChem BioAssay, several laboratories
VIM-2 inh: blocks Pseudomonas aeruginosa VIM-2 metallo-beta-lactamase. purified VIM-2, nitrocefin hydrolysis, epi-absorbance fluorescence. inhibition, % at 5.6 µM. actives 0.89% (n = 290,000);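 active = inhibition above the mean of all tested compounds plus 3 SD, cutoff set per screening run, cut at about 7.5% in these data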;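 note: red hydrolysis product quenches plate fluorescence so inhibitors raise well fluorescence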
PolyA inhibitor: yeast polyadenylation inhibition; S. cerevisiae SKY197-pL101 polyadenylation reporter, beta-gal luminescence; efflux-impaired pdr1/pdr3 knockout yeast; score 100 = 6 SD above DMSO; activity score, % at 12 µM; actives 0.02% (n = 300,000); AID 1875;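 active = lowest replicate activity score at least 50, where 100 means six control SD above control mean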;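 note: yeast exposed to compound for 9 h at 30 °C; higher score means more reporter readthrough which indicates perturbed polyadenylation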
IMP-1 inh-1: blocks Pseudomonas aeruginosa IMP-1 metallo-beta-lactamase; AID 1556; purified IMP-1, nitrocefin hydrolysis, epi-absorbance fluorescence; inhibition, % at 5.6 µM; actives 0.45% (n = 290,000);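 active = inhibition above the mean plus 3 SD of all compounds in the same screening run, cut at about 4.5% in these data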
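assay system = purified recombinant IMP-1 metallo-beta-lactamase enzyme | schedule = 15 min preincubation plus 25 min reaction at 25 °C | signal = Epi-absorbance fluorescence, 480 nm excitation, 530 nm emission | read-out basis = percent inhibition from optical density relative to buffer-blank wells | controls = IMP-1 with DMSO as 0%, enzyme-free DMSO as 100%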
proCasp3 act: activates human procaspase-3 | P42574 | activation, % at 8.5 µM | actives 0.11% (n = 330,000) | recombinant procaspase-3 D3A, Ac-DEVD-pNA absorbance 405 nm | AID 463141;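 active = activation above the mean of all tested compounds plus 3 SD, cut at about 21% in these data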
Target sequence (P42574 whole entry D9A/D28A/D175A): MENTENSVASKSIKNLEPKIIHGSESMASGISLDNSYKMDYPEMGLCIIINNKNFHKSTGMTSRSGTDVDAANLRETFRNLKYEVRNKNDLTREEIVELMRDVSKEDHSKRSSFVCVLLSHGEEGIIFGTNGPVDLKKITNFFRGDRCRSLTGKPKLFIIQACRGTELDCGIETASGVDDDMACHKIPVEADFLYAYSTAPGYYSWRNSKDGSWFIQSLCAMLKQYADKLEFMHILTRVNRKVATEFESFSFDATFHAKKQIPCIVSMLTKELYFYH
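Evaluation: percent activation relative to control range; Material: Procaspase-3 D3A mutant, all three cleavage aspartates alanine; Compound: single dose, 8.5 µM nominal compound, 0.8% DMSO; Replication: one well per compound; Signal: absorbance at 405 nm, 0 and 120 min; Schedule: 1 h preincubation plus 2 h reaction at 25 °C.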
Neddylation inh: cullin neddylation inhibition. AID 651699. calls only at 25 µM. actives 0.58% (n = 360,000). P61081+Q13564. TR-FRET cullin neddylation, biochemical; in the data active = inhibition above about 36%
proCasp7 act: counter-screen: procaspase-7 (human) activation; recombinant procaspase-7, Ac-DEVD-pNA absorbance 405 nm; D23A/D198A/D206A triple mutant, cannot self-cleave; scale: DMSO 0, 5 µM enzyme 100; activation, % at 8.5 µM; actives 0.093% (n = 330,000); AID 463210;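 active = percent activation above the screen-wide mean plus 3 SD, cut at about 25% in these data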
Target sequence (P55210 whole entry D23A/D198A/D206A): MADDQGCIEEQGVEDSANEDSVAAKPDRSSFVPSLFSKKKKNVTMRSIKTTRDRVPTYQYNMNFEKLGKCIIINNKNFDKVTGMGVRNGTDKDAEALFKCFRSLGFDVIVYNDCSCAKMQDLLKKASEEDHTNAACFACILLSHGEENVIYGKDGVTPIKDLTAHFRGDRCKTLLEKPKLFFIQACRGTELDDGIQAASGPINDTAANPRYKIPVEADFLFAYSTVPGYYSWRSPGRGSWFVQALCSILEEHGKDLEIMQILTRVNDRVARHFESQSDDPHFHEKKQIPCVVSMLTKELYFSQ
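buffer or medium = Zinc-free HEPES/NaCl buffer, pH 7.4 | material = Procaspase-7 triple mutant (PC-7 D3A) | input = 2 µM procaspase-7 mutant as dispensed | signal = Epi-absorbance of released pNA at 405 nm, two timepoints | timing = 1 h preincubation, 2 h reaction | replicates = singlicate compound testing | evaluation = % activation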
IMP-1 inh-2: blocks IMP-1 metallo-beta-lactamase in VIM-2 selectivity screen | shares compounds with VIM-2 inh | purified IMP-1, nitrocefin hydrolysis, epi-absorbance fluorescence | inhibition, % at 5.6 µM | 1,300 tested, under 10 active; call rule not given here
VIM-2 FRET ctr: counter-screen for VIM-2 inhibitors: epi-absorbance artifacts via FRET | shares compounds with VIM-2 inh | purified VIM-2, CCF2 FRET substrate hydrolysis | inhibition, % at 5.6 µM | actives 23% (n = 1,300);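 active = inhibition above the mean of all tested compounds plus 3 SD, cut at about 19% in these data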
TEM-1 counter: selectivity counter-screen for VIM-2 inhibitors: E. coli TEM-1 inhibitors; shares compounds with VIM-2 inh; Purified TEM-1, nitrocefin hydrolysis, epi-absorbance fluorescence; actives 3% (n = 1,300); inhibition, % at 5.6 µM;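 active = inhibition above that campaign's mean inhibition plus 3 SD, cut at about 0.46% in these data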
VIM-2 confirm 2: confirmation of P. aeruginosa VIM-2 metallo-beta-lactamase inhibitors. inhibition, % at 5.6 µM. shares compounds with VIM-2 inh. purified VIM-2, nitrocefin hydrolysis, epi-absorbance. actives 96% (n = 1,300);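 active = inhibition of the VIM-2 beta-lactamase enzyme above about 11% from the earlier first-round screen, limit read from the data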
Large screens that a line does not name were inactive (follow-up assays come after a bar, where shown). Only some compounds are listed: those with a hit (about 1.7% of all), similar ones and a draw of the others.

Cc1cccc(N2CCN(C(=O)C3CCN(S(=O)(=O)c4c(C)noc4C)CC3)CC2C)c1 (stereo unspecified)	none
CCOc1ccc2c(c1)-c1c(ssc1=S)C(C)(C)N2C	none
Cc1cccnc1CN1CCN(C(=O)c2cc(COc3ccc4ncccc4c3)on2)CC1	VIM-2 inh 47.8 | IMP-1 inh-2 inactive | VIM-2 FRET ctr inactive | TEM-1 counter inactive | VIM-2 confirm 2 63.8
CCN1C(=O)NC(c2ccccc2)C1=O (stereo unspecified)	none (no result: VIM-2 inh, PolyA inhibitor, IMP-1 inh-1)
COc1ccc(C=O)c2[nH]c3c(Cl)ncnc3c12	VIM-2 inh 16 (no result: proCasp3 act, proCasp7 act) | IMP-1 inh-2 inactive | VIM-2 FRET ctr inactive | TEM-1 counter inactive | VIM-2 confirm 2 24
CCCCN(CC)CCNC(=O)c1cc2c(=O)n(CC)c3ccccc3c2s1	VIM-2 inh 14.0 (not shown: Neddylation inh) | IMP-1 inh-2 inactive | VIM-2 FRET ctr inactive | TEM-1 counter inactive | VIM-2 confirm 2 18.7
CC(COc1cccc2ccccc12)CN1CCN(C)CC1 (stereo unspecified)	VIM-2 inh 22 | IMP-1 inh-2 inactive | VIM-2 FRET ctr inactive | TEM-1 counter inactive | VIM-2 confirm 2 48
O=C(Nc1ccc([N+](=O)[O-])cn1)C1CC2CCC1C2 (stereo unspecified)	none
O=C(N/N=C/c1cccnc1)c1ccco1	none
CCN(CC)C(=O)CSc1nc(N)c(C#N)c(-c2cccs2)c1C#N	none
Cc1cc(=O)oc2cc(OC(C)C(=O)NCc3ccccn3)ccc12 (stereo unspecified)	none
CN1CCN(C(=O)CSc2nc(-c3cccs3)cc(-c3cccs3)c2C#N)CC1	VIM-2 inh 45 | IMP-1 inh-2 inactive | VIM-2 FRET ctr inactive | TEM-1 counter inactive | VIM-2 confirm 2 70
CSCCC(NC(=O)C1CC1)c1nc2ccccc2[nH]1 (stereo unspecified)	IMP-1 inh-1 4.8
O=C1Nc2cc(C(=O)NCCCN3CCCC3)ccc2S/C1=C/c1ccccc1F	VIM-2 inh 32.9 | IMP-1 inh-2 inactive | VIM-2 FRET ctr 53.7 | TEM-1 counter inactive | VIM-2 confirm 2 38.4
Cc1cc(OCC(=O)Nc2ccc(CN3CCOCC3)cc2)c2c(C)c(C)c(=O)oc2c1	VIM-2 inh 33 (not shown: Neddylation inh) | IMP-1 inh-2 inactive | VIM-2 FRET ctr inactive | TEM-1 counter inactive | VIM-2 confirm 2 40
O=C(NC1CCCC1)[C@@H]1CSC2c3ccccc3C(=O)N21 (stereo partly specified)	none
S=c1[nH]nc(-c2ccc3ccccc3n2)n1-c1ccccc1Cl	none
C=C1CSc2nc(=O)c3c(C)c(C)sc3n21	VIM-2 inh 20 (no result: proCasp3 act, proCasp7 act) | IMP-1 inh-2 inactive | VIM-2 FRET ctr inactive | TEM-1 counter inactive | VIM-2 confirm 2 32
COc1cc2cc(-c3ccc(O)cc3O)nc(C)c2cc1OC	none
CCOC(=O)CC1C(=O)NCCN1C(=O)c1cc2c(=O)n3ccccc3nc2s1 (stereo unspecified)	none (no result: Neddylation inh)
C=CC[n+]1ccn(-c2nc3ccccc3nc2[N-]S(=O)(=O)c2cccs2)c1	VIM-2 inh 22, Neddylation inh active | IMP-1 inh-2 inactive | VIM-2 FRET ctr inactive | TEM-1 counter inactive | VIM-2 confirm 2 16
CCOC(=O)c1cnn(-c2ncnc3c2oc2ccccc23)c1N	none (no result: VIM-2 inh, IMP-1 inh-1)
O=C(OCC(=O)N1CCN(C(=O)c2ccco2)CC1)c1cc(-c2ccco2)nc2ccccc12	VIM-2 inh 15.4, Neddylation inh active | IMP-1 inh-2 inactive | VIM-2 FRET ctr inactive | TEM-1 counter inactive | VIM-2 confirm 2 10.9
